ChEMBL document CHEMBL4732105, “First orally bioavailable prodrug of proteolysis targeting chimera (PROTAC) degrades cyclin-dependent kinases 2/4/6 in vivo” (Eur J Med Chem, 2021)
The source made the active and inactive calls. The calls are words filed in the database; no cut-off is given here.

Assays:
[1] = target: T1, Protein cereblon/Cyclin-dependent kinase 2 (Mus musculus) (UniProt P97377+Q8C7D2); experiment: Protac activity at CRBN/CDK2 in mouse B16F10 cells assessed as induction of CDK2 protein degradation at 100 nM for 6 hrs in presence of proteasome inhibitor MG132 by Western blot analysis; format: cell-based; details: B16-F10
Outline: (§1)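 B16F10 cells pre-treated 2 h with DMSO, pomalidomide (10 μM), MG132 (20 μM) or a parent CDK ligand, then exposed to 100 nM degrader for 6 h. CDK2/4/6 protein levels read by western blot.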

B16-F10 [2] = experiment: Cytotoxicity against mouse B16F10 cells assessed as reduction in cell viability after 72 hrs by MTT assay; format: functional, cell-based; details: B16-F10, 72 h
Outline: (§2)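 Cells exposed to compound for 72 h and viability read by MTT; IC50 from three independent experiments.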

[3] = target: T1, Protein cereblon/Cyclin-dependent kinase 2 (Mus musculus); experiment: Protac activity at CRBN/CDK2 in mouse B16F10 cells assessed as induction of CDK2 protein degradation after 12 hrs by Western blot analysis; format: cell-based; details: B16-F10, dose 62.5-1000 nM
Outline: (§3)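 B16F10 and A375 cells treated with DMSO or serial dilutions of compound for 12 h (concentration series), or for the indicated times (time course). CDK2, CDK4 and CDK6 protein levels determined by western blot.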

A-375 [4] = experiment: Induction of apoptosis in human A-375 cells assessed as increase in bax level upto 2000 nM incubated for 48 hrs by Western blot analysis; format: functional, cell-based; details: dose nM <=2000, time 48.0 hrs
Outline: (§4)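 A375 and B16F10 cells incubated with compound for 48 h. Cleaved caspase-3, cleaved PARP, total P53, Bcl-2 and Bax measured by western blot.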

A-375 [5] = experiment: Induction of apoptosis in human A-375 cells assessed as increase in cleaved caspase 3 level incubated for 48 hrs by Western blot analysis; format: functional, cell-based; details: dose nM <=2000, time 48.0 hrs; outline: as §4
B16-F10 [6] = experiment: Induction of cell cycle arrest in mouse B16-F10 cells assessed as accumulation at G1 phase at 100 uM incubated for 48 hrs by propidium iodide staining based flow cytometry (reference value: 52.59%); format: functional
A-375 [7] = experiment: Cytotoxicity against human A375 cells assessed as reduction in cell viability after 72 hrs by MTT assay; format: functional, cell-based; details: A-375, 72 h; outline: as §2
A-375 [8] = experiment: Induction of apoptosis in human A-375 cells incubated for 48 hrs by Annexin V-FITC/PI staining based flow cytometry; format: functional, cell-based; details: dose nM <=1000, time 48.0 hrs
A-375 [9] = experiment: Induction of apoptosis in human A-375 cells assessed as increase in cleaved PARP level incubated for 48 hrs by Western blot analysis; format: functional, cell-based; details: dose nM <=2000, time 48.0 hrs; outline: as §4
[10] = target: T2, Protein cereblon/Cyclin-dependent kinase 2 (Homo sapiens) (UniProt P24941+Q96SW2); experiment: Protac activity at CRBN/CDK2 in human A-375 cells assessed as induction of CDK2 protein degradation after 12 hrs by Western blot analysis; format: cell-based; details: dose 62.5-1000 nM; outline: as §3
B16-F10 [11] = experiment: Induction of apoptosis in mouse B16F10 cells assessed as necrotic cells at 500 nM incubated for 48 hrs by Annexin V-FITC/PI staining based flow cytometry (reference value: 0.21%); format: functional
B16-F10 [12] = experiment: Induction of apoptosis in mouse B16F10 cells assessed as viable cells at 250 nM incubated for 48 hrs by Annexin V-FITC/PI staining based flow cytometry (reference value: 95.9%); format: functional; details: read-out: Activity
A-375 [13] = experiment: Induction of apoptosis in human A-375 cells assessed as necrotic cells at 500 nM incubated for 48 hrs by Annexin V-FITC/PI staining based flow cytometry (reference value: 0.602%); format: functional
[14] = Tmax in Sprague-Dawley rat at 200 mg/kg, po; format: ADME, organism-based; details: in vivo
Outline: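 SD rats, n = 3, single dose of prodrug: IV by tail vein at 10 mg/Kg, or PO at 200 mg/Kg. Plasma levels of prodrug and released active degrader followed over 0–12 h. Parameters derived by a non-compartmental model.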

B16-F10 [15] = experiment: Induction of apoptosis in mouse B16F10 cells assessed as necrotic cells at 250 nM incubated for 48 hrs by Annexin V-FITC/PI staining based flow cytometry (reference value: 0.21%); format: functional
A-375 [16] = experiment: Induction of apoptosis in human A-375 cells assessed as late apoptotic cells at 500 nM incubated for 48 hrs by Annexin V-FITC/PI staining based flow cytometry (reference value: 3.28%); format: functional
A-375 [17] = experiment: Induction of cell cycle arrest in human A-375 cells assessed as accumulation at G2 phase at 250 uM incubated for 48 hrs by propidium iodide staining based flow cytometry (reference value: 12.42%); format: functional
Outline: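 Tumor cells incubated 48 h in complete medium with compound or DMSO at various concentrations, stained with propidium iodide, and DNA content read by flow cytometry. G0/G1, S and G2/M fractions reported; mean ± SD, n = 3, Student's t-test.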

A-375 [18] = experiment: Induction of apoptosis in human A-375 cells assessed as necrotic cells at 1000 nM incubated for 48 hrs by Annexin V-FITC/PI staining based flow cytometry (reference value: 0.602%); format: functional
[19] = target: T3, Protein cereblon/Cyclin-dependent kinase 6 (Mus musculus) (UniProt Q8C7D2+Q64261); experiment: Protac activity at CRBN/CDK6 in mouse B16F10 cells assessed as induction of CDK6 protein degradation at 100 nM for 6 hrsin presence of Pomalidomide by Western blot analysis; format: cell-based; details: B16-F10, time 6.0 hrs; outline: as §1
[20] = target: T3, Protein cereblon/Cyclin-dependent kinase 6 (Mus musculus); experiment: Protac activity at CRBN/CDK6 in mouse B16F10 cells assessed as induction of CDK6 protein degradation at 100 nM for 6 hrs in presence of proteasome inhibitor MG132 by Western blot analysis; format: cell-based; details: B16-F10; outline: as §1
[21] = AUC (0 to 12 hrs) in Sprague-Dawley rat at 200 mg/kg, po; format: ADME, organism-based; set-up: time < 12 hr, route oral, dose 200 mg/kg; details: in vivo
Outline: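 Single oral dose of 200 mg/Kg to SD rats (n = 3). Prodrug and released active degrader quantified in plasma over 0–12 h; Cmax, Tmax and AUC0-12 derived by non-compartmental model.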

[22] = AUC (0 to 12 hrs) in Sprague-Dawley rat at 10 mg/kg, iv; format: ADME, organism-based; set-up: time < 12 hr, route intravenous, dose 10 mg/kg; details: in vivo
[23] = target: T1, Protein cereblon/Cyclin-dependent kinase 2 (Mus musculus); experiment: Protac activity at CRBN/CDK2 in mouse B16F10 cells assessed as induction of CDK2 protein degradation at 500 nM by Western blot analysis; format: cell-based; details: B16-F10, time hrs <=12, TDE = time-dependent effect; outline: as §3
[24] = target: Protein cereblon/Cyclin-dependent kinase 4 (Homo sapiens) (UniProt P11802+Q96SW2); experiment: Protac activity at CRBN/CDK4 in human A-375 cells assessed as induction of CDK4 protein degradation at 1000 nM by Western blot analysis; format: cell-based; details: time hrs <=12, TDE = time-dependent effect; outline: as §3
[25] = target: T2, Protein cereblon/Cyclin-dependent kinase 2 (Homo sapiens); experiment: Protac activity at CRBN/CDK2 in human A-375 cells assessed as induction of CDK2 protein degradation at 1000 nM by Western blot analysis; format: cell-based; details: time hrs <=12, TDE = time-dependent effect; outline: as §3
B16-F10 [26] = experiment: Induction of apoptosis in mouse B16F10 cells assessed as viable cells at 500 nM incubated for 48 hrs by Annexin V-FITC/PI staining based flow cytometry (reference value: 95.9%); format: functional; details: read-out: Activity
B16-F10 [27] = experiment: Induction of apoptosis in mouse B16F10 cells assessed as late apoptotic cells at 125 nM incubated for 48 hrs by Annexin V-FITC/PI staining based flow cytometry (reference value: 0.551%); format: functional
A-375 [28] = experiment: Induction of apoptosis in human A-375 cells assessed as increase in P-53 level upto 2000 nM incubated for 48 hrs by Western blot analysis; format: functional, cell-based; details: dose nM <=2000, time 48.0 hrs; outline: as §4

T1 sequence (Q8C7D2 whole entry, looked up, other chains not shown): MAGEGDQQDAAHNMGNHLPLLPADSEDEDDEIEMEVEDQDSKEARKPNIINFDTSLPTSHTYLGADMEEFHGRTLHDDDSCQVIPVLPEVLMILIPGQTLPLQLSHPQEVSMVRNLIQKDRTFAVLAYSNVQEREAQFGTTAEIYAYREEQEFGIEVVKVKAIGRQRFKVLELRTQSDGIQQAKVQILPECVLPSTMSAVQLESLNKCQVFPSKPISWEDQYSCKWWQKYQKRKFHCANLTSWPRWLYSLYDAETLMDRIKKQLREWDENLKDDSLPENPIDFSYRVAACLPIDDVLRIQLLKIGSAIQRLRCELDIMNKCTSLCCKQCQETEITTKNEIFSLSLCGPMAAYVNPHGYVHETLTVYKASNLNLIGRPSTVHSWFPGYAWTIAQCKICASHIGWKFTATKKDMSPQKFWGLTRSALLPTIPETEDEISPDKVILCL
T3 sequence (Q64261 whole entry, looked up): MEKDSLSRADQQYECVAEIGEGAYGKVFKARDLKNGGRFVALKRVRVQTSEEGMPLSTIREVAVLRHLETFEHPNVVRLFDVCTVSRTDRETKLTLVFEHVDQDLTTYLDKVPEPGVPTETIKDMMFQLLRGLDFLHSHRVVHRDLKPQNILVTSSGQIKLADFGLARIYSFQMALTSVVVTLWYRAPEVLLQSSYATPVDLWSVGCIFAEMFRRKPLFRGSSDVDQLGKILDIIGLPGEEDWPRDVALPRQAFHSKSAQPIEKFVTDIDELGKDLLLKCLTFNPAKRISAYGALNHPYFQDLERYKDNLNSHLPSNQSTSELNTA
T3 sequence (Q8C7D2 whole entry, looked up): as the sequence (Q8C7D2 whole entry, looked up, other chains not shown) above
Sequence of Protein cereblon/Cyclin-dependent kinase 4 (Homo sapiens) (P11802 2-303 limits assumed): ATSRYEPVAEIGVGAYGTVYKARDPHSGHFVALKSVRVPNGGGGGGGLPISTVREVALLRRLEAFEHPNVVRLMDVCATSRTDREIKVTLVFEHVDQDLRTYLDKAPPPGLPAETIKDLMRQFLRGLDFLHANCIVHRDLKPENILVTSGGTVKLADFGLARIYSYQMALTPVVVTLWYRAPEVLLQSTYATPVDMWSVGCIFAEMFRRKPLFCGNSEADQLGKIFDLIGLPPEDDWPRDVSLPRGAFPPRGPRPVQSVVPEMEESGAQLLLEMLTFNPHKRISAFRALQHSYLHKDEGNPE
Sequence of Protein cereblon/Cyclin-dependent kinase 4 (Homo sapiens) (Q96SW2 whole entry partner): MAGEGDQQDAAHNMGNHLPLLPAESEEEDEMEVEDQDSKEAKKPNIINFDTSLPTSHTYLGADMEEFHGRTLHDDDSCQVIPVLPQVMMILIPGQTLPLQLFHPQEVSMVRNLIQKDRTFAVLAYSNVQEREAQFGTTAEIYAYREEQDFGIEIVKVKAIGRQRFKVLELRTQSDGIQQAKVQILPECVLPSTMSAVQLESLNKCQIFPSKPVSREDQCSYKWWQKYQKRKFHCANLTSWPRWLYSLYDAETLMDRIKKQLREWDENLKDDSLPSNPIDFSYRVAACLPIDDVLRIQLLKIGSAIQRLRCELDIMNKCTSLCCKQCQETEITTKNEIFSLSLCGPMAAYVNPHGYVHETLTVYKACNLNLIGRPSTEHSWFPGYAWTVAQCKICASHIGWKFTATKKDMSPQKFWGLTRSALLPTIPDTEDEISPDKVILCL

Activity [1]: inactive
Activity [3]: Dose-dependent effect
Activity [10]: Dose-dependent effect
Tmax [14]: 15 min
Activity [19]: inactive
Activity [20]: inactive
AUC [21]: 823 µg·h/mL
AUC [22]: 161 µg·h/mL
Activity [23]: Tde
Activity [24]: Tde
Activity [25]: Tde
SMILES: CN(C)C(=O)c1cc2cnc(Nc3ccc(C(=O)NCCCCCCNc4cccc5c4C(=O)N(C4CCC(=O)NC4=O)C5=O)cc3)nc2n1C1CCCC1 (stereo not drawn)
IC50 (B16-F10 [2]): 97.6 nM
Activity (A-375 [4]): Active
Activity (A-375 [5]): Dose-dependent effect
Activity (B16-F10 [6]): 52.42%
IC50 (A-375 [7]): 166 nM
Activity (A-375 [8]): Dose-dependent effect
Activity (A-375 [9]): Dose-dependent effect
Activity (B16-F10 [11]): 0.081%
viability at 0.25 µM (B16-F10 [12]): 23.4%
Activity (A-375 [13]): 0.153%
Activity (B16-F10 [15]): 0.14%
Activity (A-375 [16]): 5.1%
Activity (A-375 [17]): 9.57%
Activity (A-375 [18]): 0.273%
viability at 0.5 µM (B16-F10 [26]): 4.73%
Activity (B16-F10 [27]): 6.5%
Activity (A-375 [28]): Active
